We go through 16 molecules from PubChem BioAssay.

Assay [1] in a line: Her2 expression decrease, cell viability multiplex – SKBR3 breast tumor cells, AlphaScreen, ATP viability, primary screen (AID 461;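 active = Her2 level under about 52% in both replicate screens, with viability over 70% of control, limit read from the data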;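 as to Her2 level: lower value means less Her2 protein in the cells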;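 as to viability: percent of carrier control wells set as 100% viability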). The settings on record: SKBR3 Her2 protein level, 18-24 h, measured here: SKBR3 viability, ATP luminescence, at 10 µM.
In assay [2] the target is Receptor tyrosine-protein kinase erbB-2 (Homo sapiens) (UniProt P04626). The assay is described as above. The following applies: 18-24 h, at 10 µM, stronger effect = lower value.
A short description of assay [3]: reduced viability of SK-BR-3 breast cancer cells – cell-based, 24 h, human, pilot screen (AID 572;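 active = viability at or below 10% of carrier control in both of two separate runs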;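 also: compound exposure lasted between 18 and 24 h rather than exactly 24 h; 100% = carrier-treated control wells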). The settings on record: SK-BR-3 viability, CellTiter-Glo luminescence, at 10 µM, stronger effect = lower value. (In ATP-based viability assays light output follows the ATP content of the culture.)
Assay [4] in a line: HUVEC growth inhibition – cell-based, human, primary screen (AID 575;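 active = viability at or below 30% in both replicate assays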;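 also: 100% = median of untreated cell wells with 0.1% DMSO on each plate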). The following applies: HUVEC proliferation, CellTiter-Glo luminescence, 72 h; at 10 µM; stronger effect = lower value. A digest of the protocol:
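System: primary human umbilical vein endothelial cells; Quantity: 1250 endothelial cells in each well; Buffer or medium: supplemented EBM, 2% fetal bovine serum; Doses: one dose, 10 µM final, 0.1% DMSO; Incubation: 72 h compound incubation; Technique: ATP-based CellTiter-Glo luminescent read; Evaluation: percent of median DMSO-control luminescence; Controls: vehicle and MePR control wells.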

Assay [5] in a line: H69AR cell proliferation blockers – human, duplicate replicates, primary screen (AID 580;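 active = viability at or under a set limit in both replicates, limit being median viability minus 3 SD, cut at about 48% in these data, passing the limit was not always enough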;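 also: 100% = mean luminescence of untreated wells and 0% = no signal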). The following applies: H69AR lung tumor cells viability, ATP luminescence, 72 h; at 10 µM; stronger effect = lower value.
Assay [6] in a line: MRP1 drug-resistance reversers in H69AR cells – cell-based, doxorubicin co-treatment, pilot screen (AID 601). The following applies: CellTiter-Glo, 72 h, at 10 µM; for differential viability (reversal): stronger effect = higher value.
The nature of assay [7]: yeast transport mutant growth inhibition pilot in 384-well plates, post-Golgi transport modulator project (AID 636; in the data active = inhibition above about 31%). The following applies: absorbance 615 nm, about 18 h, stronger effect = higher value.
A short description of assay [8]: growth suppression of yeast trafficking mutant, preliminary HTS, modulators of trafficking downstream of Golgi apparatus project, 1536-format plate, OD 615 nm (AID 637; in the data active = inhibition above about 30%). The settings on record: yeast transport mutant growth, absorbance 615 nm, 18 h; stronger effect = higher value.
The mark [9] stands for this setting: H69AR cells + 2 uM doxorubicin, measured here: viability with 2 uM doxorubicin, stronger effect = lower value.
Where [10] appears, read: H69AR cells, compound alone cytotoxicity.

Active and inactive are the calls of the source.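 The calls were made as follows, unless noted: active = viability loss from added drug above about 55%, and viability with drug at most 40%, in both replicates (limit read from the data, passing the limit was not always enough); inconclusive = both conditions met in only one replicate; inactive = neither replicate meets both conditions.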

Chain of Receptor tyrosine-protein kinase erbB-2 (Homo sapiens) (P04626 whole entry, looked up): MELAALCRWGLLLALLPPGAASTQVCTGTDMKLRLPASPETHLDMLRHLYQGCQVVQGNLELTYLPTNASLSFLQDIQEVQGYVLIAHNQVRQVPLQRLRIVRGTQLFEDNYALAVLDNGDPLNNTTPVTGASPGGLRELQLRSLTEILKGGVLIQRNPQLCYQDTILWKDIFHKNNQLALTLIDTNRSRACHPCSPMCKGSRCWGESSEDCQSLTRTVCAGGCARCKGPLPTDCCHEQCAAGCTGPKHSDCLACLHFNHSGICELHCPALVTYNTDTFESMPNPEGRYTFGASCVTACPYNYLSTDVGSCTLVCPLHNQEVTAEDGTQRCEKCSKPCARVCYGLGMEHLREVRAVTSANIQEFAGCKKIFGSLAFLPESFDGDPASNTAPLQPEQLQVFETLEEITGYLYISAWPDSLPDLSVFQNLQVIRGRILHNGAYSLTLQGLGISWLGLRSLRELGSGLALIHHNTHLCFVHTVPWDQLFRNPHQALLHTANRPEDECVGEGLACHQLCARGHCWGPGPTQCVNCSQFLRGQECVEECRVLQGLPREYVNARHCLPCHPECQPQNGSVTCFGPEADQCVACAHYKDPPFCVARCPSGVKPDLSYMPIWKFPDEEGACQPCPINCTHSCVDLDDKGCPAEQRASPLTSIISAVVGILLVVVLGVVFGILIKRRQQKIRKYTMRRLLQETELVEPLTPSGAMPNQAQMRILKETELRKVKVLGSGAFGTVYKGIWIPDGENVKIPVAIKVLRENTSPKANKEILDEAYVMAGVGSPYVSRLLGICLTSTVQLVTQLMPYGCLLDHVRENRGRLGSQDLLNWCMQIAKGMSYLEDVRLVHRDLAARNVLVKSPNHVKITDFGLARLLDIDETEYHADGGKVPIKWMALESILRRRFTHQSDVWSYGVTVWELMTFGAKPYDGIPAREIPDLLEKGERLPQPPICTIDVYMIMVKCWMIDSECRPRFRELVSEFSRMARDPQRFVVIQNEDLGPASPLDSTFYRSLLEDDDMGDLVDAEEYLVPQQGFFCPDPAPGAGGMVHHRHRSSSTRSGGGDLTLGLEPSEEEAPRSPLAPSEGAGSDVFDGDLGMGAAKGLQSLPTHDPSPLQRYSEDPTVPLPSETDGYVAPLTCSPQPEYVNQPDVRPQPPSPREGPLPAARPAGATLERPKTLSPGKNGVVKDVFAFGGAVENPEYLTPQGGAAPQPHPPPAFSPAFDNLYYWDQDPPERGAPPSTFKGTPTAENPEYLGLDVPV

One may read the viability as a read-out of living cells in per cent, often relative to untreated cells. What is called inhibition is the relative decrease from the control value, in per cent. Consider `O=C(Nc1ccccc1)c1cccc(N2CCCC2=O)c1`, for which the viability is 93% in assay [1]; 93% (inactive) in assay [3]; 104% (inactive) in assay [4]; 103% (inactive) in assay [5]; 84.8% in assay [6] (setting [9]); 103% in assay [6] (setting [10]). Further, the Her2 level in assay [2] was 114% (inactive). Further, the differential viability (reversal) in assay [6] (H69AR cells + 2 uM doxorubicin) was 18.2% (inactive). Further, the inhibition is -1.07% (inactive) in assay [7] and -9.52% (inactive) in assay [8].
In the case of `Cc1cccc(Cc2nnc(NC(=O)c3cccc(S(=O)(=O)N4CCOCC4)c3)s2)c1`, the viability was 107% in assay [1]; 107% (inactive) in assay [3]; 87.1% (inactive) in assay [4]; 79.2% (inactive) in assay [5]; 82.2% in assay [6] (setting [9]); 79.2% in assay [6] (setting [10]). The Her2 level in assay [2] is 100% (inactive). In assay [6] (H69AR cells + 2 uM doxorubicin), the differential viability (reversal) is -2.97% (inactive). Further, the inhibition in assay [7] is -1.82% (inactive); in assay [8], -5.33% (inactive).
Regarding `Cc1cc(C)c(NC(=O)C2CSCCS2)c(C)c1` (stereo not given), the viability in assay [1] was 90%; in assay [3], 90% (inactive); in assay [4] it was 99.7% (inactive); in assay [5], 100% (inactive); in assay [6] (setting [9]) it was 85.9%; in assay [6] (setting [10]) it was 100%. The Her2 level in assay [2] is 79.5% (inactive). In addition, the differential viability (reversal) in assay [6] (H69AR cells + 2 uM doxorubicin) was 14.1% (inactive). Besides, the inhibition was -3.82% (inactive) in assay [7] and -7.17% (inactive) in assay [8].
As to `CN(C1CCS(=O)(=O)C1)S(=O)C12CC3CC(CC(C3)C1)C2` (stereo not given), the viability in assay [1] is 83%; in assay [3], 83% (inactive); in assay [4], 92.8% (inactive); in assay [5], 99.9% (inactive); in assay [6] (setting [9]), 96.3%; in assay [6] (setting [10]) it was 99.9%. For the same molecule, the Her2 level in assay [2] is 95.5% (inactive). For the same molecule, in assay [6] (H69AR cells + 2 uM doxorubicin), the differential viability (reversal) was 3.66% (inactive). The inhibition in assay [7] is -5.75% (inactive); in assay [8] it was -5.08% (inactive).
`COC(=O)c1ccc(-c2sc3nc(N4CCOCC4)c4c(c3c2N)CCCC4)o1`: the viability in assay [1] was 108%; in assay [3], 108% (inactive); in assay [4] it was 74.4% (inactive); in assay [5], 91% (inactive); in assay [6] (setting [9]), 92.2%; in assay [6] (setting [10]), 91%. Further, the Her2 level in assay [2] is 104% (inactive). For the same molecule, the differential viability (reversal) in assay [6] (H69AR cells + 2 uM doxorubicin) is -1.13% (inactive). The inhibition was -4% (inactive) in assay [7] and 27.3% (inactive) in assay [8].
Regarding `CCOC(=O)N1CCN(c2nc(-c3ccc(Cl)cc3)cs2)CC1`, the viability in assay [1] is 79.5%; in assay [3], 79.5% (inactive); in assay [4], 98.3% (inactive); in assay [5], 89.1% (inactive); in assay [6] (setting [9]), 98.6%; in assay [6] (setting [10]), 89.1%. For the same molecule, the Her2 level in assay [2] was 125% (inactive). Further, the differential viability (reversal) in assay [6] (H69AR cells + 2 uM doxorubicin) was -9.49% (inactive). Moreover, the inhibition in assay [7] is -4.23% (inactive); in assay [8], -7.83% (inactive).
As for `COc1cccc(C(=O)CN2CCC(NC(=O)NC3CCCCC3)CC2)c1`, the viability in assay [1] was 92%; in assay [3], 92% (inactive); in assay [4] it was 102% (inactive); in assay [5], 98.1% (inactive); in assay [6] (setting [9]), 91.5%; in assay [6] (setting [10]), 98.1%. Moreover, the Her2 level in assay [2] is 101% (inactive). Moreover, the differential viability (reversal) in assay [6] (H69AR cells + 2 uM doxorubicin) is 6.55% (inactive). Moreover, the inhibition in assay [7] is -5.79% (inactive); in assay [8], -2% (inactive).
As to `CCN(CCCNC(=O)c1cn(CC)c2ccc(S(=O)(=O)N(C)C)cc2c1=O)c1cccc(C)c1`, the viability is 98% in assay [1]; 98% (inactive) in assay [3]; 61.6% (inactive) in assay [4]; 80% (inactive) in assay [5]; 19.6% in assay [6] (setting [9]); 80% in assay [6] (setting [10]). For the same molecule, the Her2 level in assay [2] is 74.5% (inactive). Further, the differential viability (reversal) in assay [6] (H69AR cells + 2 uM doxorubicin) was 60.4% (active). Besides, the inhibition was -2.8% (inactive) in assay [7] and 4.26% (inactive) in assay [8].
Turning to `Cc1ccc(-n2c(=O)[nH]c3c(C(N)=O)nc(CC(C)C)nc32)cc1`, the viability in assay [1] is 105%; in assay [3], 105% (inactive); in assay [4], 89% (inactive); in assay [5], 72.6% (inactive); in assay [6] (setting [9]), 91.2%; in assay [6] (setting [10]) it was 72.6%. Besides, the Her2 level in assay [2] is 106% (inactive). Also, the differential viability (reversal) in assay [6] (H69AR cells + 2 uM doxorubicin) was -18.6% (inactive). Also, the inhibition in assay [7] is -2.76% (inactive); in assay [8] it was 5.57% (inactive).
Turning to `Cc1ccc(S(=O)(=O)Cn2nnnc2CN(Cc2ccco2)CC2CCCO2)cc1` (stereo not given), the viability in assay [1] is 90%; in assay [3] it was 90% (inactive); in assay [4], 110% (inactive); in assay [5] it was 83.3% (inactive); in assay [6] (setting [9]) it was 84%; in assay [6] (setting [10]), 83.3%. The Her2 level in assay [2] is 96.5% (inactive). Besides, in assay [6] (H69AR cells + 2 uM doxorubicin), the differential viability (reversal) was -0.665% (inactive). Besides, the inhibition in assay [7] is -2.53% (inactive); in assay [8], 44.8% (active).
Regarding `CCOC(=O)C(NC(=O)OC(C)C)(Nc1nccs1)C(F)(F)F` (stereo not given), the viability was 89.5% in assay [1]; 89.5% (inactive) in assay [3]; 103% (inactive) in assay [4]; 110% (inactive) in assay [5]; 97.6% in assay [6] (setting [9]); 110% in assay [6] (setting [10]). Further, the Her2 level in assay [2] is 96.5% (inactive). In addition, the differential viability (reversal) in assay [6] (H69AR cells + 2 uM doxorubicin) was 12% (inactive). Also, the results for the inhibition in assay [7] and in assay [8] were -4.29% (inactive) and 4.44% (inactive), respectively.
Regarding `CCOCCCNC(=O)CS(=O)(=O)Cc1nc(-c2cccc(OC)c2)oc1C`, the viability in assay [1] was 128%; in assay [3], 128% (inactive); in assay [4] it was 88.4% (inactive); in assay [5] it was 84% (inactive); in assay [6] (setting [9]), 87.8%; in assay [6] (setting [10]), 84%. Also, the Her2 level in assay [2] is 92% (inactive). The differential viability (reversal) in assay [6] (H69AR cells + 2 uM doxorubicin) is -3.73% (inactive). Besides, the inhibition was -4.81% (inactive) in assay [7] and 5.24% (inactive) in assay [8].
As for `O=C(Cn1cnc2c(nnn2Cc2ccc(Cl)cc2)c1=O)NCC1CCCO1` (stereo not given), the viability was 120% in assay [1]; 120% (inactive) in assay [3]; 101% (inactive) in assay [4]; 106% (inactive) in assay [5]; 94.7% in assay [6] (setting [9]); 106% in assay [6] (setting [10]). The Her2 level in assay [2] is 78% (inactive). Moreover, the differential viability (reversal) in assay [6] (H69AR cells + 2 uM doxorubicin) was 10.8% (inactive). For the same molecule, the inhibition in assay [7] was -10.1% (inactive); in assay [8], -1.27% (inactive).
Take `Cc1cccc(N2CCN(C(=O)c3cc4c(=O)[nH]c5ccccc5c4n3C)CC2)c1C`: the viability in assay [1] was 72.5%; in assay [3], 72.5% (inactive); in assay [4], 65.5% (inactive); in assay [5] it was 95.9% (inactive); in assay [6] (setting [9]), 82.9%; in assay [6] (setting [10]), 95.9%. For the same molecule, the Her2 level in assay [2] was 57.5% (inactive). Moreover, the differential viability (reversal) in assay [6] (H69AR cells + 2 uM doxorubicin) is 13% (inactive). Besides, the values for the inhibition in assay [7] and in assay [8] were -3.33% (inactive) and 11% (inactive), respectively.
As to `CCC(=O)N[C@@H]1CC(C(C)(C)NC(=O)CC)CC=C1C` (stereo not given in full), the viability in assay [1] was 105%; in assay [3] it was 105% (inactive); in assay [4], 93.4% (inactive); in assay [5], 86.4% (inactive); in assay [6] (setting [9]) it was 87.4%; in assay [6] (setting [10]), 86.4%. The Her2 level in assay [2] is 83.5% (inactive). Further, the differential viability (reversal) in assay [6] (H69AR cells + 2 uM doxorubicin) was -1% (inactive). The inhibition is -5.33% (inactive) in assay [7] and -0.33% (inactive) in assay [8].
As to `O=S(=O)(CCOc1ccccc1)c1nc2ccccc2[nH]1`, the viability was 104% in assay [1]; 104% (inactive) in assay [3]; 54.7% (inactive) in assay [4]; 1.98% (active) in assay [5]; 1.77% in assay [6] (setting [9]); 1.98% in assay [6] (setting [10]). Also, the Her2 level in assay [2] is 18.5% (active). Besides, the differential viability (reversal) in assay [6] (H69AR cells + 2 uM doxorubicin) was 0.22% (inactive). Further, the inhibition in assay [7] was -3.95% (inactive); in assay [8], 3.11% (inactive).
